Measurements as given in ChEMBL document CHEMBL4732138, “Evaluation of the Structure-Activity Relationship of Microtubule-Targeting 1,2,4-Triazolo[1,5-a]pyrimidines Identifies New Candidates for Neurodegenerative Tauopathies” (J Med Chem, 2021).

How the values were obtained:
Format in all cases: cell-based
[1] = target: T1, Tubulin (Homo sapiens) (UniProt P68371+Q9H4B7+P0DPH7+P68366+Q13509+Q71U36+P04350+Q3ZCM7+P07437+P68363+Q9BQE3+Q6PEY2+Q13885+Q9BVA1+Q9BUF5); assay: Stabilization of microtubules in human QBI293 cells assessed as fold change in acetylated tubulin levels at 1 uM after 4 hrs by ELISA relative to cevipabulin
[2] = target: T1, Tubulin (Homo sapiens); assay: Stabilization of microtubules in human QBI293 cells assessed as fold change in alpha tubulin levels at 10 uM after 4 hrs by ELISA relative to DMSO
Summary of the method: (§1)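 QBI293 cells were grown in DMEM with 10% FBS, 2 mM L-glutamine and penicillin/streptomycin, then plated at 6 × 10^5 cells/well and left overnight. Medium was replaced with fresh medium holding vehicle (DMSO) or compound, and cells were incubated 4 h. Whole-cell extract supernatants were protein-normalized by BCA assay. AcTub and α-tubulin were quantified by ELISA against standard curves. Values are fold-change over DMSO, analysed by one-way ANOVA.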

[3] = target: T1, Tubulin (Homo sapiens); assay: Stabilization of microtubules in human QBI293 cells assessed as fold change in acetylated tubulin levels at 1 uM after 4 hrs by ELISA relative to DMSO; summary of the method: as §1
[4] = target: T1, Tubulin (Homo sapiens); assay: Stabilization of microtubules in human QBI293 cells assessed as fold change in acetylated tubulin levels at 10 uM after 4 hrs by ELISA relative to cevipabulin
[5] = target: T1, Tubulin (Homo sapiens); assay: Stabilization of microtubules in human QBI293 cells assessed as increase in acetylated tubulin levels after 4 hrs by ELISA
Summary of the method: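 QBI293 cells are grown in DMEM with 10% FBS, 2 mM L-glutamine and penicillin/streptomycin, plated at 6 × 10^5 cells/well and incubated overnight. […] Acetyl- and total α-tubulin in whole-cell extract supernatants are measured by ELISA against standard curves, with protein by BCA. Values are fold-change over DMSO; AcTub is also given relative to 100 nM cevipabulin positive control. Significance is by one-way ANOVA.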

[6] = target: T1, Tubulin (Homo sapiens); assay: Stabilization of microtubules in human QBI293 cells assessed as fold change in alpha tubulin levels at 1 uM after 4 hrs by ELISA relative to DMSO; summary of the method: as §1
[7] = target: T1, Tubulin (Homo sapiens); assay: Stabilization of microtubules in human QBI293 cells assessed as fold change in acetylated tubulin levels at 10 uM after 4 hrs by ELISA relative to DMSO; summary of the method: as §1

| Structure (SMILES) | fold change (FC) [1] | fold change (FC) [2] | fold change (FC) [3] | fold change (FC) [4] | Activity [5] | fold change (FC) [6] | fold change (FC) [7] |
| --- | --- | --- | --- | --- | --- | --- | --- |
| C[C@H](Nc1c(-c2ccc(F)c(F)c2)c(Cl)nc2ncnn12)C(F)(F)F | 0.05 | 1.13 | 1.85 | 0.12 | Dose-dependent effect | 1.01 | 4.76 |
| CC(C)CNc1c(-c2c(F)cc(F)cc2F)c(Cl)nc2ncnn12 | 0.38 | 0.99 | 1.63 | 0.53 | Dose-dependent effect | 1.3 | 2.28 |
| Fc1cc(F)c(-c2c(Cl)nc3ncnn3c2NCc2ccccc2)c(F)c1 | 0.16 | 1.06 | 1.05 | 0.22 | Dose-dependent effect | 1 | 1.49 |
| CC(CF)Nc1c(-c2c(F)cc(F)cc2F)c(Cl)nc2ncnn12 (stereo not drawn) | 0.3 | 1.09 | 1.32 | 0.35 | Dose-dependent effect | 0.92 | 1.5 |
| Fc1cc(F)c(-c2c(Cl)nc3ncnn3c2NC2CCC2)c(F)c1 | 0.13 | 0.95 | 0.97 | 0.23 | Dose-dependent effect | 0.94 | 1.75 |
| C[C@H](Nc1c(-c2c(F)cc(C(F)(F)F)cc2F)c(Cl)nc2ncnn12)C(F)(F)F | 0.13 | 1.02 | 1.09 | 0.16 | Dose-dependent effect | 1.06 | 1.39 |
| Fc1cc(F)c(-c2c(Cl)nc3ncnn3c2N2CCC2)c(F)c1 | 0.26 | 1.17 | 0.98 | 0.32 | Dose-dependent effect | 0.96 | 1.22 |
| C[C@H](Nc1c(-c2c(F)cc([N+](=O)[O-])cc2F)c(Cl)nc2ncnn12)C(F)(F)F | 0.6 | 0.94 | 3.24 | 1.23 | Dose-dependent effect | 0.96 | 6.65 |
| Fc1cc(F)c(-c2c(Cl)nc3ncnn3c2N2CCCC2)c(F)c1 | 0.07 | 1.18 | 1.14 | 0.16 | Dose-dependent effect | 1.12 | 2.74 |
| C[C@H](Nc1c(-c2cc(F)ccc2F)c(Cl)nc2ncnn12)C(F)(F)F | 0.07 | 0.9 | 1.4 | 0.22 | Dose-dependent effect | 1.05 | 4.1 |
| C[C@H](Nc1c(-c2ccccc2F)c(Cl)nc2ncnn12)C(F)(F)F | 0.13 | 1.05 | 1.73 | 0.26 | Dose-dependent effect | 1.09 | 3.56 |
| Fc1cc(F)c(-c2c(Cl)nc3ncnn3c2NC2CCCC2)c(F)c1 | 0.27 | 0.98 | 2.03 | 0.45 | Dose-dependent effect | 1.03 | 4.83 |
| Fc1cc(F)c(-c2c(Cl)nc3ncnn3c2N2CCCCC2)c(F)c1 | 0.13 | 1.2 | 2.21 | 0.33 | Dose-dependent effect | 1.23 | 5.84 |
| Fc1cc(F)c(-c2c(Cl)nc3ncnn3c2N2CCCCCCC2)c(F)c1 | 0.36 | 1.28 | 3.7 | 0.7 | Dose-dependent effect | 1.01 | 7.16 |
